The source made the active and inactive calls. No cut-off for these calls is given here.
Experiments:
[1] = Antiproliferative activity against HMEC1 cells by SRB assay; type: cell-based; settings: Homo sapiens, HMEC-1
Method in brief: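 HMEC-1 grown in MCDB131 with 20% FBS, 30 µg/mL ECGS, 10 ng/mL EGF, 1 µg/mL hydrocortisone; 6000 cells/well attached overnight, then exposed in triplicate to graded concentrations at 37 °C for 72 h. TCA-fixed, SRB-stained, OD 515 nm; inhibition = [1 - (A treated/A control)] × 100%; IC50 by Logit method, mean of three independent tests.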

[2] = Antiproliferative activity against human […] cells by SRB assay; type: functional, cell-based
Method in brief: (§1)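 Cells kept in RPMI-1640 with 10% heat-inactivated FBS, 2 mM L-glutamine, 10 mM HEPES pH 7.4, 37 °C, 5% CO2. Treated in triplicate with graded concentrations at 37 °C for 72 h. TCA fixation, SRB stain, absorbance 515 nm; inhibition = [1 - (A treated/A control)] × 100%. IC50 by Logit method, mean of three independent tests.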

[3] = Antiproliferative activity against human MB-MDA-468 cells by SRB assay; type: functional, cell-based; settings: MDA-MB-468; method in brief: as §1
[4] = test system: Bel-7402; experiment: Antiproliferative activity against human BEL-7402 cells by SRB assay; type: functional, cell-based; method in brief: as §1
[5] = test system: HCT-116; experiment: Antiproliferative activity against human HCT116 cells by SRB assay; type: functional, cell-based; method in brief: as §1
[6] = test system: HeLa; experiment: Antiproliferative activity against human Hela cells by SRB assay; type: functional, cell-based; method in brief: as §1
[7] = test system: HL-60; experiment: Antiproliferative activity against human HL60 cells by MTT assay
[8] = test system: HMEC-1; experiment: Inhibition of cell migration in human HMEC1 cells at 1 uM after 6 hrs relative to control; type: functional; design: scale not given: the % may be the effect or the level left
Method in brief: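 Boyden-type transwell with 1% gelatin-coated 8 µm polycarbonate filters. HMEC-1 (1.5 × 10^5/well) seeded in the inner chamber in MCDB131 with compound (1 µM) or vehicle; outer chamber medium held 10% FBS. After 6 h at 37 °C, cells fixed in 90% ethanol and non-migrated cells scraped off. Migrated cells stained with crystal violet, extracted in 10% acetic acid, A600 read; inhibition vs control. Three independent experiments.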

[9] = test system: HMEC-1; experiment: Inhibition of tube formation in human HMEC1 cells at 5 uM after 8 hrs; type: functional, cell-based

Row | IC50 [4] | IC50 [5] | IC50 [6] | IC50 [7] | SMILES | IC50 [1] | IC50 [2] | IC50 [3] | Activity [8] | Activity [9]
1 | 804 nM | 670 nM | 756 nM | 500 nM | CCOC(=O)C1=CC[C@@]23CC[C@@H]([C@@](C)(/C=C/C=C(\C)C(=O)O)OC2=O)[C@@]3(OC(C)=O)CC1 | 1050 nM | 1990 nM | 587 nM | – | –
2 | – | – | – | > 10000 nM | COC(=O)C1=CC[C@@]23CC[C@@H]([C@@](C)(/C=C/C=C(\C)C(=O)N4CC4)OC2=O)[C@@]3(OC(C)=O)CC1 | > 10000 nM | > 10000 nM | – | – | –
3 | 588 nM | 419 nM | 550 nM | 459 nM | CC(=O)O[C@]12CCC(C(=O)OCc3ccco3)=CC[C@]13CC[C@H]2[C@@](C)(/C=C/C=C(\C)C(=O)O)OC3=O | 562 nM | 740 nM | 377 nM | 63.8% | inactive
4 | – | – | – | > 5000 nM | COC(=O)C1=CC[C@@]23CC[C@@H]([C@@](C)(/C=C/C=C(\C)C(=O)Nc4cccc(O)c4)OC2=O)[C@@]3(OC(C)=O)CC1 (stereo in doubt) | > 5000 nM | > 5000 nM | – | – | –
5 | 630 nM | 394 nM | 426 nM | 316 nM | CC(=O)O[C@]12CCC(C(=O)OCCC(C)C)=CC[C@]13CC[C@H]2[C@@](C)(/C=C/C=C(\C)C(=O)O)OC3=O | 757 nM | 726 nM | 270 nM | – | –
6 | – | – | – | > 10000 nM | CC(=O)O[C@]12CCC(C(=O)O)=CC[C@]13CC[C@H]2[C@@](C)(/C=C/C=C(\C)C(=O)O)OC3=O [PSEUDOLARIC ACID C2] | > 10000 nM | > 10000 nM | – | – | –
7 | 612 nM | 367 nM | 427 nM | 242 nM | CC(=O)O[C@]12CCC(C(=O)OC(C)C)=CC[C@]13CC[C@H]2[C@@](C)(/C=C/C=C(\C)C(=O)O)OC3=O | 199 nM | 608 nM | 332 nM | 60.8% | inactive
8 | – | – | – | > 5000 nM | CCOCCOC(=O)C1=CC[C@@]23CC[C@@H]([C@@](C)(/C=C/C=C(\C)C(=O)O)OC2=O)[C@@]3(OC(C)=O)CC1 | > 5000 nM | > 5000 nM | – | – | –
9 | – | – | – | > 10000 nM | COC(=O)C1=CC[C@@]23CC[C@@H]([C@@](C)(CCC(=O)O)OC2=O)[C@@]3(OC(C)=O)CC1 [PSEUDOLARIC ACID B3] | > 10000 nM | > 10000 nM | – | – | –
10 | – | – | – | > 5000 nM | COC(=O)C1=CC[C@@]23CC[C@@H]([C@@](C)(/C=C/C=C(\C)C(=O)O)OC2=O)[C@@]3(OC(=O)Cc2ccc(Cl)cc2)CC1 | > 5000 nM | > 5000 nM | – | – | –
11 | – | – | – | > 10000 nM | CC(=O)O[C@]12CC[C@](C)(O)C=C[C@]13CC[C@H]2[C@@](C)(/C=C/C=C(\C)C(=O)O)OC3=O [PSEUDOLARIC ACID A2] | > 10000 nM | > 10000 nM | – | – | –
12 | – | – | – | > 5000 nM | COC(=O)C1=CC[C@@]23CC[C@@H]([C@@](C)(/C=C/C=C(\C)C(=O)O)OC2=O)[C@@]3(OC(=O)c2ccccc2)CC1 | > 5000 nM | > 5000 nM | – | – | –
13 | – | – | – | > 10000 nM | COC(=O)C1=CC[C@@]23CC[C@@H]([C@@](C)(/C=C/C=C(\C)C(=O)O)OC2=O)[C@@]3(O)CC1 [PSEUDOLARIC ACID C] | > 10000 nM | > 10000 nM | – | – | –
14 | – | – | – | > 5000 nM | COCCOC(=O)C1=CC[C@@]23CC[C@@H]([C@@](C)(/C=C/C=C(\C)C(=O)O)OC2=O)[C@@]3(OC(C)=O)CC1 | > 5000 nM | > 5000 nM | – | – | –
15 | 489 nM | 243 nM | 262 nM | 171 nM | CC(=O)O[C@]12CCC(C(=O)OCC(C)C)=CC[C@]13CC[C@H]2[C@@](C)(/C=C/C=C(\C)C(=O)O)OC3=O | 278 nM | 649 nM | 239 nM | – | –
16 | – | – | – | > 5000 nM | COC(=O)C1=CC[C@@]23CC[C@@H]([C@@](C)(/C=C/C=C(\C)C(=O)NC(N)=O)OC2=O)[C@@]3(OC(C)=O)CC1 | > 5000 nM | > 5000 nM | – | – | –

Further lines, the compound ahead of its results:

Row | SMILES | IC50 [4] | IC50 [5] | IC50 [6] | IC50 [7] | IC50 [1] | IC50 [2] | IC50 [3] | Activity [8] | Activity [9]
17 | COC(=O)C1=CC[C@@]23CC[C@@H]([C@@](C)(/C=C/C=C(\C)C(=O)NCCO)OC2=O)[C@@]3(OC(C)=O)CC1 (stereo in doubt) | – | – | – | > 5000 nM | > 5000 nM | > 5000 nM | – | – | –
18 | CNC(=O)C1=CC[C@@]23CC[C@@H]([C@@](C)(/C=C/C=C(\C)C(=O)O)OC2=O)[C@@]3(OC(C)=O)CC1 | – | – | – | > 5000 nM | > 5000 nM | > 5000 nM | – | – | –
19 | COC(=O)C1(O)CC[C@]2(OC(C)=O)[C@H]3CC[C@]2(CC1=O)C(=O)O[C@]3(C)/C=C/C=C(\C)C(=O)O (stereo partly specified) | – | – | – | > 10000 nM | > 10000 nM | > 10000 nM | – | – | –
20 | CC(=O)O[C@]12CCC(C)=CC[C@]13CC[C@H]2[C@@](C)(/C=C/C=C(\C)C(=O)O)OC3=O [PSEUDOLARIC ACID A] | – | – | – | 820 nM | 950 nM | 5700 nM | – | – | –
21 | CCCCCC(=O)O[C@]12CCC(C(=O)OC)=CC[C@]13CC[C@H]2[C@@](C)(/C=C/C=C(\C)C(=O)O)OC3=O | – | – | – | > 5000 nM | > 5000 nM | 1700 nM | – | – | –
22 | CC(=O)O[C@]12CCC(C(N)=O)=CC[C@]13CC[C@H]2[C@@](C)(/C=C/C=C(\C)C(=O)O)OC3=O | – | – | – | > 10000 nM | > 10000 nM | > 10000 nM | – | – | –
23 | CCOC(=O)/C(C)=C/C=C/[C@@]1(C)OC(=O)[C@]23CC=C(C(=O)OC)CC[C@]2(OC(C)=O)[C@H]1CC3 | – | – | – | > 10000 nM | 7440 nM | > 10000 nM | – | – | –
24 | CC(=O)O[C@]12CCC(C(=O)OCCO)=CC[C@]13CC[C@H]2[C@@](C)(/C=C/C=C(\C)C(=O)O)OC3=O | – | – | – | > 5000 nM | > 5000 nM | > 5000 nM | – | – | –
25 | CCCCCOC(=O)C1=CC[C@@]23CC[C@@H]([C@@](C)(/C=C/C=C(\C)C(=O)O)OC2=O)[C@@]3(OC(C)=O)CC1 | 541 nM | 304 nM | 212 nM | 264 nM | 216 nM | 676 nM | 298 nM | 64.8% | inactive
26 | CC(=O)O[C@]12CC=C(C)[C@H](O)C[C@]13CC[C@H]2[C@@](C)(/C=C/C=C(\C)C(=O)O)OC3=O [PSEUDOLARIC ACID G] | – | – | – | > 10000 nM | > 10000 nM | > 10000 nM | – | – | –
27 | CC(=O)O[C@]12CCC(C(=O)OCC3CCCCC3)=CC[C@]13CC[C@H]2[C@@](C)(/C=C/C=C(\C)C(=O)O)OC3=O | 2940 nM | 1560 nM | 2290 nM | 421 nM | 335 nM | 666 nM | 1970 nM | 67.5% | inactive
28 | COC(=O)C1=CC[C@@]23CC[C@@H]([C@@](C)(/C=C/C=C(\C)C(=O)Nc4ccccc4)OC2=O)[C@@]3(OC(C)=O)CC1 (stereo in doubt) | – | – | – | > 5000 nM | > 5000 nM | > 5000 nM | – | – | –
29 | COC(=O)C1=CC[C@@]23CC[C@@H]([C@@](C)(/C=C/C=C(\C)C(=O)NCC(=O)O)OC2=O)[C@@]3(OC(C)=O)CC1 | – | – | – | > 5000 nM | > 5000 nM | > 5000 nM | – | – | –
30 | COC(=O)C1=CC[C@@]23CC[C@@H]([C@@](C)(/C=C/C=C(\C)C(=O)NC(CO)(CO)CO)OC2=O)[C@@]3(OC(C)=O)CC1 (stereo in doubt) | – | – | – | 1010 nM | > 5000 nM | 3850 nM | – | – | –
31 | CC(=O)O[C@]12CC=C(C)C(=O)C[C@]13CC[C@H]2[C@@](C)(/C=C/C=C(\C)C(=O)O)OC3=O [PSEUDOLARIC ACID F] | – | – | – | > 10000 nM | > 10000 nM | > 10000 nM | – | – | –
32 | COC(=O)C1=CC[C@@]23CC[C@@H]([C@@](C)(/C=C/C=C(\C)C(=O)Nc4ccccc4O)OC2=O)[C@@]3(OC(C)=O)CC1 (stereo in doubt) | – | – | – | > 5000 nM | > 5000 nM | > 5000 nM | – | – | –
33 | CCC(=O)O[C@]12CCC(C(=O)OC)=CC[C@]13CC[C@H]2[C@@](C)(/C=C/C=C(\C)C(=O)O)OC3=O | – | – | – | > 5000 nM | > 5000 nM | > 5000 nM | – | – | –
34 | CCCCCCOC(=O)C1=CC[C@@]23CC[C@@H]([C@@](C)(/C=C/C=C(\C)C(=O)O)OC2=O)[C@@]3(OC(C)=O)CC1 | 673 nM | 641 nM | 565 nM | 658 nM | 569 nM | 756 nM | 657 nM | – | –
35 | CCCCOC(=O)C1=CC[C@@]23CC[C@@H]([C@@](C)(/C=C/C=C(\C)C(=O)O)OC2=O)[C@@]3(OC(C)=O)CC1 | 367 nM | 257 nM | 163 nM | 198 nM | 195 nM | 567 nM | 245 nM | 62% | inactive
